In ChEMBL document CHEMBL1121967 (J Med Chem, 1982):
Several values for one entry are separate records, joined by “and”; a condition that tells them apart may be missing. Equal entries are not always repeated. Activity calls are given as the source filed them. The calls are words filed in the database; no cut-off is given here. Residues, ends and D or L forms follow the SMILES beside them.

Experiments:
Type in all cases: functional
Cavia porcellus [1] = organism: Cavia porcellus; test: Negative log of the concentration producing 50% of the maximum effect was measured in guinea pig ileum as pA2-pA10
Cavia porcellus [2] = organism: Cavia porcellus; test: Negative log of the concentration producing 50% of the maximum effect was measured in guinea pig ileum; settings: for Kb: Cavia porcellus, Ileum, read-out: pA2 (converted)
How it was run: (§1)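 Isolated helical strips of rabbit mesenteric vein, longitudinal strips of guinea pig ileum, or helical strips of guinea pig trachea, held in 10-mL baths of Krebs' solution at 37 °C gassed with 95% O2/5% CO2. Isometric tension recorded. Cumulative agonist concentrations 10⁻¹⁰ to 10⁻⁵ M. pD2 is -log concentration giving 50% of the compound's own maximum. Intrinsic activity is a fraction of SP's, and affinity is relative to SP. Values come from 10-12 determinations.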

Cavia porcellus [3] = organism: Cavia porcellus; test: Concentration producing 50% of the maximum effect was tested in guinea pig ileum; inactive; how it was run: as §1
Cavia porcellus [4] = organism: Cavia porcellus; test: Concentration producing 50% of the maximum effect was tested in guinea pig trachea; inactive; how it was run: as §1
Oryctolagus cuniculus [5] = organism: Oryctolagus cuniculus; test: The intrinsic activity was measured in Rabbit mesenteric vein; settings: for Kb: read-out: pA2 (converted); how it was run: as §1
Oryctolagus cuniculus [6] = organism: Oryctolagus cuniculus; test: Negative log of the concentration producing 50% of the maximum effect was measured in Rabbit mesenteric vein; how it was run: as §1
Oryctolagus cuniculus [7] = organism: Oryctolagus cuniculus; test: Relative affinity was determined with substance P(SP) in Rabbit mesenteric vein; how it was run: as §1
Cavia porcellus [8] = organism: Cavia porcellus; test: Relative affinity was determined with substance P(SP) in guinea pig ileum; how it was run: as §1
Cavia porcellus [9] = organism: Cavia porcellus; test: Relative affinity was determined with substance P(SP) in guinea pig trachea; how it was run: as §1
Cavia porcellus [10] = organism: Cavia porcellus; test: Concentration producing 50% of the maximum effect was tested in guinea pig ileum; settings: read-out: ED50 (the source's name); how it was run: as §1
Cavia porcellus [11] = organism: Cavia porcellus; test: The intrinsic activity was measured in guinea pig ileum; how it was run: as §1
Cavia porcellus [12] = organism: Cavia porcellus; test: The intrinsic activity was measured in guinea pig trachea; how it was run: as §1
Cavia porcellus [13] = organism: Cavia porcellus; test: Negative log of the concentration producing 50% of the maximum effect was measured in guinea pig trachea; how it was run: as §1
Oryctolagus cuniculus [14] = organism: Oryctolagus cuniculus; test: Concentration producing 50% of the maximum effect was tested in Rabbit mesenteric vein; how it was run: as §1
Cavia porcellus [15] = organism: Cavia porcellus; test: Concentration producing 50% of the maximum effect was tested in guinea pig trachea; settings: read-out: ED50 (the source's name); how it was run: as §1
Oryctolagus cuniculus [16] = organism: Oryctolagus cuniculus; test: Negative log of the concentration producing 50% of the maximum effect was measured in Rabbit mesenteric vein as pA2-pA10

Row | EC50 (Cavia porcellus [10]) [nM] | EC50 (Cavia porcellus [15]) [nM] | Structure (SMILES) | pA2 minus pA10 difference (Cavia porcellus [1]) | RA (Oryctolagus cuniculus [7]) | RA (Cavia porcellus [8]) | RA (Cavia porcellus [9]) | Intrinsic actvity (Cavia porcellus [11]) | pD2 (Cavia porcellus [2]) | pD2 (Cavia porcellus [13]) | ED50 (Oryctolagus cuniculus [14]) [nM] | pD2 (Oryctolagus cuniculus [6]) | also measured
1 | – | – | CSCC[C@H](NC(=O)[C@H](CC(C)C)NC(=O)[C@H](Cc1c[nH]c2ccccc12)NC(=O)[C@H](Cc1ccccc1)NC(=O)[C@H](Cc1ccccc1)NC(=O)[C@H](CCC(N)=O)NC(=O)[C@H](CCC(N)=O)NC(=O)[C@@H]1CCCN1C(=O)[C@H](CCCCN)NC(=O)[C@@H]1CCCN1C(=O)[C@@H](N)CCCN=C(N)N)C(N)=O | 0.45 | – | – | – | – | – | – | – | – | Kb (Cavia porcellus [2]): 21.4 µM
2 | – | – | CSCC[C@H](NC(=O)[C@H](CC(C)C)NC(=O)[C@H](Cc1c[nH]c2ccccc12)NC(=O)[C@H](Cc1ccccc1)NC(=O)[C@H](Cc1c[nH]c2ccccc12)NC(=O)[C@H](CCC(N)=O)NC(=O)[C@H](CCC(N)=O)NC(=O)[C@@H]1CCCN1)C(N)=O (H-PQQWFWLM-NH2) | 1 and 1.01 | <0.1 | – | – | – | – | – | – | – | ED50 (Cavia porcellus [3]): inactive; ED50 (Cavia porcellus [4]): inactive; pA2 (Cavia porcellus [2]): 5.65 and 5.96; Kb (Oryctolagus cuniculus [5]): 2.24 µM; pA2-pA10 (Oryctolagus cuniculus [6]): 1
3 | 1.2 | 34 | CSCC[C@H](NC(=O)[C@H](CC(C)C)NC(=O)CNC(=O)[C@H](Cc1ccccc1)NC(=O)[C@H](Cc1ccccc1)NC(=O)[C@@H](N)CCC(N)=O)C(N)=O (H-QFFGLM-NH2) | – | 33 | 146 | 507 | 1 | 8.91 | 7.46 | 80 | 7.1 | Intrinsic actvity (Cavia porcellus [12]): 1.25; Activity (Oryctolagus cuniculus [5]): 1
4 | – | – | CSCC[C@H](NC(=O)[C@H](Cc1c[nH]c2ccccc12)NC(=O)CNC(=O)[C@H](Cc1ccccc1)NC(=O)[C@H](Cc1ccccc1)NC(=O)[C@@H](N)CCCN=C(N)N)C(N)=O (H-RFFGWM-NH2) | 0.82 | <0.1 | – | – | – | – | – | – | – | ED50 (Cavia porcellus [3]): inactive; ED50 (Cavia porcellus [4]): inactive; Kb (Cavia porcellus [2]): 9.77 µM; Activity (Oryctolagus cuniculus [16]): 0.69; Kb (Oryctolagus cuniculus [5]): 11 µM
5 | 1300 | 860 | CSCC[C@H](NC(=O)[C@H](CC(C)C)NC(=O)[C@H](Cc1c[nH]c2ccccc12)NC(=O)[C@H](Cc1ccccc1)NC(=O)[C@H](Cc1ccccc1)NC(=O)[C@@H](N)CCCN=C(N)N)C(N)=O (H-RFFWLM-NH2) | – | 2.7 | 0.1 | 20.3 | – | 5.88 | 6.06 | 970 | 6 | –
6 | 360 | 4200 | CSCC[C@H](NC(=O)[C@H](CC(C)C)NC(=O)CNC(=O)[C@H](Cc1c[nH]c2ccccc12)NC(=O)[C@H](Cc1ccccc1)NC(=O)[C@@H](N)CCCN=C(N)N)C(N)=O (H-RFWGLM-NH2) | – | – | 0.5 | 4.2 | 0.9 | 6.44 | 5.38 | – | – | Activity (Cavia porcellus [12]): 0.5
7 | 250 | 6600 | CSCC[C@H](NC(=O)[C@H](CC(C)C)NC(=O)CNC(=O)[C@H](Cc1ccccc1)NC(=O)[C@H](Cc1c[nH]c2ccccc12)NC(=O)[C@@H](N)CCCN=C(N)N)C(N)=O (H-RWFGLM-NH2) | – | 0.9 | 0.7 | 2.8 | 0.9 | 6.6 | 5.18 | 2700 | 5.56 | –
